The source of these data is ChEMBL document CHEMBL2163326, “Investigations on the 1-(2-biphenyl)piperazine motif: identification of new potent and selective ligands for the serotonin(7) (5-HT(7)) receptor with agonist or antagonist action in vitro or ex vivo” (J Med Chem, 2012).

The structures appear in SMILES notation. Calls of active or inactive are those of the source. The calls are words filed in the database; no cut-off is given here.

The target in assay [1] is T1, 5-hydroxytryptamine receptor 7 (Homo sapiens, UniProt P34969). Briefly: Displacement of [3H]-5-CT from human cloned 5HT7 receptor. For orientation: In a radioligand displacement assay an active substance lowers the binding of a labelled ligand.
T1 sequence (P34969 whole entry): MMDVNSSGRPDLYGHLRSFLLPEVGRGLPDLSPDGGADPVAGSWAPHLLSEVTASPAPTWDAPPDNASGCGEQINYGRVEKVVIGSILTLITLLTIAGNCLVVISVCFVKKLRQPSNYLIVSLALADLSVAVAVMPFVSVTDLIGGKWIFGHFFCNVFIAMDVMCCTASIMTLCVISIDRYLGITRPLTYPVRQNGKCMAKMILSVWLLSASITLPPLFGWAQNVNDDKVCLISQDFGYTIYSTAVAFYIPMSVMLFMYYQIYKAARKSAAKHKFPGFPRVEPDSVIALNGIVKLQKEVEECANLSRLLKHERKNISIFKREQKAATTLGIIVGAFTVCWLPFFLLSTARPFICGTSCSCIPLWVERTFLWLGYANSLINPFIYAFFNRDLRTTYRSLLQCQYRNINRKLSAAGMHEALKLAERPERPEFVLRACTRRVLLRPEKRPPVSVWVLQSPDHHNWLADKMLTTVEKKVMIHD
Assay [2] addresses Adrenergic receptor alpha-1 (Rattus norvegicus) (UniProt P15823+P23944+P43140). In words: Displacement of [3H]prazoin from rat cerebral cortex adrenergic alpha1 receptor at 100 nM. In kind it is tissue-based. In short, it runs like this: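 [3H]prazosin displacement was measured on rat cerebral cortex membranes, using one test concentration of 100 nM. Values are the mean of two independent experiments.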

Assay [3] has as its target T2, 5-hydroxytryptamine receptor 1A (Homo sapiens, UniProt P08908).
T2 sequence (P08908 whole entry): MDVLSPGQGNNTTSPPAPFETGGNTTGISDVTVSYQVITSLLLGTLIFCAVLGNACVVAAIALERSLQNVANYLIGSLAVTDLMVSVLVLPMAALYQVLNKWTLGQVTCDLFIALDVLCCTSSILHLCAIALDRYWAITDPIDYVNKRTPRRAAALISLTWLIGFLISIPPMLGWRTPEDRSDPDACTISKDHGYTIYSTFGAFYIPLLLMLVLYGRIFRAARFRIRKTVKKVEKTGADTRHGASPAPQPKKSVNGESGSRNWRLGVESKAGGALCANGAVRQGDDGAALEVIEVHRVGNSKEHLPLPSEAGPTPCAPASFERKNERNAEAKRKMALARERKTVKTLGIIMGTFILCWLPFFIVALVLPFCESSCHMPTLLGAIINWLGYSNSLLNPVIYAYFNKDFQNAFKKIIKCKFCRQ
In words: Displacement of [3H]-8-OH-DPAT from human cloned 5HT1A receptor.

The target in assay [4] is T1, 5-hydroxytryptamine receptor 7. Briefly: Antagonist activity at human 5HT7A receptor expressed in human HeLa cells assessed as inhibition of 5-HT-induced cAMP accumulation by ELISA. The class given is functional, cell-based. The method in brief: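 HeLa cells stably expressing human 5-HT7(a) were seeded in 96-well plates. They were co-treated with 1 μM 5-HT plus test agent. Intracellular cAMP was read by ELISA, and IC50 was taken for inhibition of 5-HT-stimulated cAMP accumulation.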
A general note: cAMP levels reflect the balance of adenylyl cyclase and phosphodiesterase activity.

The target of assay [5] is 5-hydroxytryptamine receptor 7 (Cavia porcellus) (UniProt P50407). In words: Agonist activity at 5HT7 receptor in guinea pig ileum assessed as inhibition of substance P-induced smooth muscle contraction at 0.5 uM in presence of 3 uM SB-269970. In kind it is functional, tissue-based. The method in brief:
(§1)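 Isolated guinea pig ileum was contracted with substance P. Relaxation was scored as percent relaxation of that contraction. Each run included a cocktail of non-5-HT7 receptor antagonists. To test 5-HT7 mediation, relaxation was repeated with the selective 5-HT7 antagonist at 3 μM; reversal was taken as 5-HT7-mediated.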

Assay [6] has the same target. In words: Agonist activity at 5HT7 receptor in guinea pig ileum assessed as inhibition of substance P-induced smooth muscle contraction at 1 uM. The class given is functional, tissue-based. The method in brief:
as §1

The target in assay [7] is T3, Adrenergic receptor alpha-1 (Rattus norvegicus, UniProt P15823+P23944+P43140).
T3 sequence (P15823 whole entry): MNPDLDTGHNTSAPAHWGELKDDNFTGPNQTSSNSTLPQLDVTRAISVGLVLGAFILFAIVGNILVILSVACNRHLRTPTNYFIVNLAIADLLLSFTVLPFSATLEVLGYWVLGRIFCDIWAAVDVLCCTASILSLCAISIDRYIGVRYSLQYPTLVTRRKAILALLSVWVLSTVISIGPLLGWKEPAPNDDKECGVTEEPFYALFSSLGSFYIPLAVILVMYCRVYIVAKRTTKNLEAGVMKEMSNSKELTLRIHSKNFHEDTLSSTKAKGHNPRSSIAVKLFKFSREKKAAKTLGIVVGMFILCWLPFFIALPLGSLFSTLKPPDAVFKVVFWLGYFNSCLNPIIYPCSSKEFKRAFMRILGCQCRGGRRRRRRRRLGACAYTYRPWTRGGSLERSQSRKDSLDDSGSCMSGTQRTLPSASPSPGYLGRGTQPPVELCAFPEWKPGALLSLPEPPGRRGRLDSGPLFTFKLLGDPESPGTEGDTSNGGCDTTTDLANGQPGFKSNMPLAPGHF
T3 sequence (P23944 whole entry): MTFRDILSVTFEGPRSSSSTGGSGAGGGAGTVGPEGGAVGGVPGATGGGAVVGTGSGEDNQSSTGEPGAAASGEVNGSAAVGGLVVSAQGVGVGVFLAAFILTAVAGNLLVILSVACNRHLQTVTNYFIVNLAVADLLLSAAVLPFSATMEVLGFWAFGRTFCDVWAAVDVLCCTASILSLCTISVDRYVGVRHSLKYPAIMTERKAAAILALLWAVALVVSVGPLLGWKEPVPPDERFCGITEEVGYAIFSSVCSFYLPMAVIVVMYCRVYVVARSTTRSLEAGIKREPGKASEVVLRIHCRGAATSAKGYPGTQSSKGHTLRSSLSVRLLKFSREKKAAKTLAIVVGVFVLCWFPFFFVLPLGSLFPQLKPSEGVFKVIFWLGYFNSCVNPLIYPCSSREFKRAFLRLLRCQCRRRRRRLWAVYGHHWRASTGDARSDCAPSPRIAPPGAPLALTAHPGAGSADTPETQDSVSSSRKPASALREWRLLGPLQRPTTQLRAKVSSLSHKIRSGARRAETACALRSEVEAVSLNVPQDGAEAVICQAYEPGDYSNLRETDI
T3 sequence (P43140 whole entry): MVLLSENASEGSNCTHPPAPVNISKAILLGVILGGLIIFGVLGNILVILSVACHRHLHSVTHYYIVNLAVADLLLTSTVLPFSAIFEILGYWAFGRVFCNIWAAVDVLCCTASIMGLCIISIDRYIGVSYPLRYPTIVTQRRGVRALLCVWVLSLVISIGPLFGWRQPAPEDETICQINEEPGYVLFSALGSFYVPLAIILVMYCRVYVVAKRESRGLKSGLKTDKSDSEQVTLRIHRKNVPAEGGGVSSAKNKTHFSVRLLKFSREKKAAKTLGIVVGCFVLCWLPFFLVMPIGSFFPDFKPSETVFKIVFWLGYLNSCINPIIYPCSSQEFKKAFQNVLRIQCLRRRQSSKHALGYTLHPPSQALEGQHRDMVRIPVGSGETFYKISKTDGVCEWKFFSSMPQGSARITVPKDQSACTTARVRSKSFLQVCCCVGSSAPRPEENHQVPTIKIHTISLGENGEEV
Briefly: Displacement of [3H]prazoin from rat cerebral cortex adrenergic alpha1 receptor. In kind it is tissue-based.

Assay [8] has as its target 5-hydroxytryptamine receptor 7 (Cavia porcellus) (UniProt P50407). Briefly: Agonist activity at 5HT7 receptor in guinea pig ileum assessed as inhibition of substance P-induced smooth muscle contraction at 0.5 uM. The class given is functional, tissue-based. In short, it runs like this: as §1
For assay [9], the target named is T1, 5-hydroxytryptamine receptor 7. Briefly: Agonist activity at human 5HT7A receptor expressed in human HeLa cells assessed as stimulation of cAMP accumulation. In kind it is functional, cell-based. The method in brief:
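HeLa cells stably expressing human 5-HT7(a) receptor were cultured and seeded into 96-well plates. Cells were exposed to test agent alone, and intracellular cAMP was measured by ELISA.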

Assay [10] deals with 5-hydroxytryptamine receptor 7 (Cavia porcellus) (UniProt P50407). In words: Agonist activity at 5HT7 receptor in guinea pig ileum assessed as inhibition of substance P-induced smooth muscle contraction at 1 uM in presence of 3 uM SB-269970. The class given is functional, tissue-based. In short, it runs like this:
as §1

The target of assay [11] is T4, 5-hydroxytryptamine receptor 1A (Homo sapiens) (UniProt P08908).
T4 sequence (whole entry): T2 sequence (P08908 whole entry)
Briefly: Displacement of [3H]-8-OH-DPAT from human cloned 5HT1A receptor at 100 nM.

Assay [12] concerns the target 5-hydroxytryptamine receptor 7 (Cavia porcellus) (UniProt P50407). Briefly: Agonist activity at 5HT7 receptor in guinea pig ileum assessed as inhibition of substance P-induced smooth muscle contraction at 2 uM. The class given is functional, tissue-based. The method in brief:
as §1

Assay [13] has the same target. Briefly: Agonist activity at 5HT7 receptor in guinea pig ileum assessed as inhibition of substance P-induced smooth muscle contraction at 2 uM in presence of 3 uM SB-269970. In kind it is functional, tissue-based. The method in brief: as §1
Assay [14] has as its target 5-hydroxytryptamine receptor 7 (Rattus norvegicus, UniProt P32305). Briefly: Displacement of [3H]LSD from rat kidney proximal convoluted tubule 5HT7R expressed in COS7 cells. In kind it is cell-based, COS-7.

5-hydroxytryptamine receptor 7 (Cavia porcellus), sequence (P50407 whole entry): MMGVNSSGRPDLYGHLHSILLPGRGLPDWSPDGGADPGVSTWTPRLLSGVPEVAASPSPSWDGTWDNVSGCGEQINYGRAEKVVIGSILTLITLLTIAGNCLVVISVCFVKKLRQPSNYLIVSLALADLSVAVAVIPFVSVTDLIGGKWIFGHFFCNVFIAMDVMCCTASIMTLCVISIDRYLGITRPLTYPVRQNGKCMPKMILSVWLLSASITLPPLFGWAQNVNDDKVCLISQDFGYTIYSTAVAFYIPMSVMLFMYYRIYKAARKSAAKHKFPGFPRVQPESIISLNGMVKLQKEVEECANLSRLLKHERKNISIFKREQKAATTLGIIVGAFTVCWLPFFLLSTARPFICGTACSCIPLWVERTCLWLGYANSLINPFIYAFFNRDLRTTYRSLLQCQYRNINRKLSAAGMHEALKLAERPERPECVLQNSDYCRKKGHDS
5-hydroxytryptamine receptor 7 (Rattus norvegicus, UniProt P32305), sequence (P32305 whole entry): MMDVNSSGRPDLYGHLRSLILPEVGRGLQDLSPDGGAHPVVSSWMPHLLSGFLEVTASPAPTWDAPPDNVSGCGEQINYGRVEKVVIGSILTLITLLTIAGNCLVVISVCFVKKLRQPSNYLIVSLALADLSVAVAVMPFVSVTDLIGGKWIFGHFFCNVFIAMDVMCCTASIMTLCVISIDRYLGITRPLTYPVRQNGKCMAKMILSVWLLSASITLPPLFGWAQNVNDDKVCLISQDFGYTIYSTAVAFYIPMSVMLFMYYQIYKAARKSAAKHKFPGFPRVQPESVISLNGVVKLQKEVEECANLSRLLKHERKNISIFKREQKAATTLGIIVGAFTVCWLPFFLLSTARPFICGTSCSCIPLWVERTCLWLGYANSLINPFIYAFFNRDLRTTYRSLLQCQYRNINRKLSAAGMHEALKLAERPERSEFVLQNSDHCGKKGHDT

A word on the Ki: it is a dissociation constant, usually derived from enzyme kinetics or from competition with a known ligand. Read a high Ki as a looser hold on the target. With `O=[N+]([O-])c1ccc(-c2cccc(N3CCNCC3)c2)cc1`, the Ki in [1] was determined as 13 nM; in assay [3], 31.4 nM. In [2], this compound registered an Activity of 8%.
For the compound `c1ccc(-c2cccc(N3CCNCC3)c2)nc1`, the Ki in assay [1] stood at 80 nM; in [3] it was 14.9 nM. The compound further yielded an Activity in [2] of 27%.
Consider `Cc1ccccc1-c1cccc(N2CCNCC2)c1`, for which the Ki worked out at 1.4 nM in assay [1] and 17.4 nM in assay [3].
Turning to `Fc1ccc(-c2cccc(N3CCNCC3)c2)cc1`, the Ki in assay [1] is 109 nM; in assay [3] it was 63.2 nM. The same compound gave an Activity in assay [2] of 3%.
The term IC50 denotes the concentration that inhibits the measured activity by half. As to `COc1ccc(-c2ccccc2N2CCNCC2)cc1`, in assay [4], the IC50 worked out at 438 nM. The result in assay [5], in [9] and in [10] was inactive. Further, the result in [6] and in assay [8] was Active. The values for the Ki in assay [7], in assay [1] and in [3] were 156 nM, 2.6 nM and 476 nM, respectively.
For `O=[N+]([O-])c1ccc(-c2ccccc2N2CCNCC2)cc1`, the Ki in [7] was 105 nM; in [1], 7 nM. The compound further gave an Activity in assay [11] of 16%.
Consider `c1ccc(-c2ccccc2N2CCNCC2)cc1`, for which the IC50 in [4] was found to be 531 nM. The outcome in assay [5], in assay [9] and in [10] was inactive. Besides, the outcome in assay [6] and in [8] was Active. Further, the Ki amounted to 59.1 nM in assay [7], 1.4 nM in assay [1] and 99 nM in assay [3].
As for `Cc1ccc(-c2ccccc2N2CCNCC2)cc1C`, the result in [6] and in assay [12] was Active. The Ki in assay [7] stood at 165 nM; in assay [1], 1.9 nM. The outcome in [13] was inactive. Moreover, the Activity in [11] stood at 22%.
With `Fc1ccc(-c2ccccc2N2CCNCC2)cc1`, the result in assay [5] and in assay [10] was inactive. Besides, the result in assay [6] and in [8] was Active. The compound further registered a Ki in assay [1] of 2.7 nM. For the same compound, the Activity stood at 14% in assay [2] and 15% in [11].
Compound `COc1ccc(-c2cccc(N3CCNCC3)c2)cc1` yielded a Ki in assay [1] greater than 5000 nM. Besides, the results for the Activity in assay [2] and in assay [11] were 29% and 42%, respectively.
For `Cc1ccc(-c2cccc(N3CCNCC3)c2)cc1C`, the affinity in assay [1] corresponds to a Ki of 93 nM. Moreover, the Activity in assay [2] amounted to 7%; in [11], 34%.
In [1], `Cc1ccccc1-c1ccccc1N1CCNCC1` displayed a Ki of 6.9 nM.
For `c1ccc(-c2ccccc2N2CCNCC2)nc1`, in assay [1], the Ki was 23 nM. Further, the Activity in [2] turned out to be 11%; in assay [11], 23%.
`c1ccc2c(N3CCNCC3)cccc2c1`: affinity in [14] was put at a Ki of 83 nM.
For `Cc1nn(C)c(C)c1-c1cccc2c1CC[C@H](N(C)C)C2`, the outcome in assay [6] and in assay [12] was Active. Further, the outcome in assay [8], in assay [13] and in assay [10] was inactive.
With `COc1ccccc1-c1cccc(N2CCNCC2)c1`, in assay [1], the affinity corresponds to a Ki of 8.2 nM.
For the compound `COc1ccccc1-c1ccccc1N1CCNCC1`, the Ki in [1] was found to be 18.4 nM.
Take `COc1cccc(OC)c1-c1ccccc1N1CCNCC1`: affinity in assay [1] was put at a Ki of 96 nM. The Activity was found to be 10% in [2] and 21% in assay [11].
For the compound `COc1cccc(OC)c1-c1cccc(N2CCNCC2)c1`, the results for the Ki in [1] and in [3] were 7.1 nM and 149 nM, respectively. Moreover, the Activity in assay [2] turned out to be 3%.
`c1ccc(-c2cccc(N3CCNCC3)c2)cc1`: the Ki in assay [1] is 25 nM; in assay [3], 72.1 nM. Besides, the Activity in [2] was found to be 21%.
